Measurements reported in ChEMBL document CHEMBL1133101, “7-Methyl-6,7,8,9,14,15-hexahydro-5H-benz[d]indolo[2,3-g]azecine: a new heterocyclic system and a new lead compound for dopamine receptor antagonists” (J Med Chem, 2000).
pKi: −log10 of the molar value.

How the values were obtained:
[1] = molecular target: Sodium-dependent serotonin transporter (Homo sapiens) (UniProt P31645); assay: % Decrease of 5-HT carrier-receptor -bound radioactivity using paroxetine as a radioligand.; parameters: concentration or dose not given beside the values
Method in brief: (§1)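 Preliminary screen of receptors isolated from rat or pig tissues, run with minor changes to standard procedures. Each compound was tested at a single fixed concentration for each receptor. The read-out was the percent decrease in binding of the named radioligand.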

[2] = molecular target: T1, 5-hydroxytryptamine receptor 1A (Homo sapiens) (UniProt P08908); assay: Percent decrease in 5-hydroxytryptamine 1A receptor binding using 8-OH-DPAT; parameters: concentration or dose not given beside the values; method in brief: as §1
T1 sequence (whole entry): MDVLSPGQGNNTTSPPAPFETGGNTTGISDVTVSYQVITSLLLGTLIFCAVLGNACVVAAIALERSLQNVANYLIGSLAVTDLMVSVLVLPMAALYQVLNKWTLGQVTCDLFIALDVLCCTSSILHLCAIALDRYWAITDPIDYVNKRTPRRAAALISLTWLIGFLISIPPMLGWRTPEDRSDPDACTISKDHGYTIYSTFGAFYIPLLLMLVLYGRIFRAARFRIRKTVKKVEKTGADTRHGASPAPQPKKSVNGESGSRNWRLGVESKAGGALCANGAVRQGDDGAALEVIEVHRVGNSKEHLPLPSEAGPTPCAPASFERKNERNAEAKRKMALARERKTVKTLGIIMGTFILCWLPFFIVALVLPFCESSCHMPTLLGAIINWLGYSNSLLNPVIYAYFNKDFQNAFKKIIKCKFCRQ

[3] = molecular target: Serotonin 2 (5-HT2) receptor (Homo sapiens) (UniProt P41595+P28223+P28335); assay: (§2) Percent decrease in 5-hydroxytryptamine 2 receptor binding using ketanserin; assay type: protein assay; parameters: scale not given: the % may be the effect or the level left; method in brief: as §1
[4] = molecular target: Serotonin 2 (5-HT2) receptor (Rattus norvegicus, UniProt P30994+P08909+P14842); assay: Binding affinity against 5-hydroxytryptamine 2 receptor in rat striatum using [3H]-RP62203; assay type: tissue-based
[5] = molecular target: T2, Adenosine receptor A1 (Homo sapiens) (UniProt P30542); assay: Percent decrease in Adenosine A1 receptor binding using CPDPX; parameters: scale not given: the % may be the effect or the level left
T2 sequence (whole entry): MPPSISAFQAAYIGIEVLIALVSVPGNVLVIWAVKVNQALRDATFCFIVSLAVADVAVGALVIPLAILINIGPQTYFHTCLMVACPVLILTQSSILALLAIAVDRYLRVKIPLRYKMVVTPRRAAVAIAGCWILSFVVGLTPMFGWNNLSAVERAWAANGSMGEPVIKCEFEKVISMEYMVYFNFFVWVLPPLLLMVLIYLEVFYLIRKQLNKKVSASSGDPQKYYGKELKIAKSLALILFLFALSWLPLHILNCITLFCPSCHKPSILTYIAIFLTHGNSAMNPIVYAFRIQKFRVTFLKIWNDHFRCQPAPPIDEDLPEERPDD

[6] = molecular target: Angiotensin II receptor (Homo sapiens) (UniProt P30556+P50052); assay: Percent decrease of Angiotensin II receptor binding; assay type: protein assay; parameters: concentration or dose not given beside the values; method in brief: as §1
[7] = molecular target: GABA-A receptor; anion channel (Homo sapiens) (UniProt P14867+P47870+P18507+P28472+P48169+Q99928+Q9UN88+P34903+O00591+O14764+Q8N1C3+P18505+P78334+P47869+P31644+Q16445); assay: Displacement of muscimol from GABA-A receptor; assay type: protein-complex assay; method in brief: as §1
[8] = Percent decrease in Bradykinin receptor binding; parameters: concentration or dose not given beside the values; method in brief: as §1
D(1A) dopamine receptor = D(1A) dopamine receptor (Rattus norvegicus, UniProt P18901); assay: Binding affinity against Dopamine receptor D1 of rat striatal receptor using [3H]SCH-23390
Method in brief: (§3)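 Rat striatal receptor preparations were used, with [3H]SCH23390 for D1, [3H]spiperone for D2 and [3H]RP62203 for 5-HT2. Ki ([…]) was derived from competitive displacement of the radioligand, with n = 3–7.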

D(2) dopamine receptor = D(2) dopamine receptor (Rattus norvegicus, UniProt P61169); assay: Binding affinity against Dopamine receptor D2 of rat striatal mambranes using [3H]spiperone; method in brief: as §3
[9] = Percent decrease of Endothelin receptor binding using [125I]sarafotoxin; parameters: concentration or dose not given beside the values
[10] = molecular target: Sulfonylurea receptors; K-ATP channels (Homo sapiens) (UniProt Q14654+O60706+Q09428+Q15842); assay: Percent inhibition of glibenclamide binding to K+ channel; assay type: protein-complex assay; parameters: concentration or dose not given beside the values; method in brief: as §1
[11] = molecular target: T3, Muscarinic acetylcholine receptor M1 (Homo sapiens) (UniProt P11229); assay: Percent decrease of Muscarinic acetylcholine receptor M1 binding using pirenzepine; parameters: scale not given: the % may be the effect or the level left; method in brief: as §1
T3 sequence (whole entry): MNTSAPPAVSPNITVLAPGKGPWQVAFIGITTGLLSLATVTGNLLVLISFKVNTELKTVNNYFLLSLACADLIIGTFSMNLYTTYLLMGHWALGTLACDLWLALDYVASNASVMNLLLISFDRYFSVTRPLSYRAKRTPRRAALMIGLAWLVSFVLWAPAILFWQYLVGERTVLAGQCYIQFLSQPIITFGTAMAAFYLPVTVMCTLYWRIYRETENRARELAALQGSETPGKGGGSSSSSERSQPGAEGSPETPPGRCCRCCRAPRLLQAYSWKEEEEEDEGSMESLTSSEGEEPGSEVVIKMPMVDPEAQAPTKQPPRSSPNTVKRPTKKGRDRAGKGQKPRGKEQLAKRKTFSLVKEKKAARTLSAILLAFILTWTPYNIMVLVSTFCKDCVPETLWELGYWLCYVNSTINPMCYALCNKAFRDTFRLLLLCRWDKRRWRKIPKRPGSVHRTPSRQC

[12] = molecular target: Neuronal acetylcholine receptor (Rattus norvegicus) (UniProt P04757+P09483+P12389+P12390+P12392+P43144+Q9JLB5+P12391+P43143+P20420+Q05941); assay: % Decrease of Nicotinic acetylcholine receptor-bound radioactivity using cytisine as a radioligand.; assay type: protein-complex assay; parameters: scale not given: the % may be the effect or the level left; method in brief: as §1
[13] = molecular target: Glutamate [NMDA] receptor (Homo sapiens) (UniProt Q05586+Q12879+Q13224+O15399+O60391+Q14957+Q8TCU5); assay: Percent decrease of N-methyl-D-aspartate glutamate receptor binding using MK-801; assay type: protein-complex assay; parameters: concentration or dose not given beside the values; method in brief: as §1
[14] = % Decrease of Phorbol Diester Receptor -bound radioactivity using PDBU as a radioligand.; parameters: scale not given: the % may be the effect or the level left; method in brief: as §1
[15] = molecular target: T4, Glutamate receptor ionotropic AMPA (Homo sapiens) (UniProt P48058+P42263+P42262+P42261); assay: Percent decrease in Quisqualate receptor binding using AMPA; assay type: protein-complex assay; parameters: scale not given: the % may be the effect or the level left; method in brief: as §1
[16] = % Decrease of adenosine carrier-receptor -bound radioactivity using NBTI as a radioligand.; parameters: concentration or dose not given beside the values; method in brief: as §1
[17] = molecular target: D(1A) dopamine receptor (Rattus norvegicus) (UniProt P18901); assay: Percent decrease in Dopamine receptor D1 binding using SCH-23390; parameters: scale not given: the % may be the effect or the level left
[18] = Percent decrease in Dopamine receptor D2 binding using spiperone; parameters: scale not given: the % may be the effect or the level left
[19] = molecular target: Serotonin 2 (5-HT2) receptor (Rattus norvegicus) (UniProt P30994+P08909+P14842); assay: as §2; assay type: protein assay; parameters: scale not given: the % may be the effect or the level left; method in brief: as §1
[20] = molecular target: T2, Adenosine receptor A1 (Homo sapiens); assay: Percent decrease in adenosine-A1-receptor binding using CPDPX; parameters: scale not given: the % may be the effect or the level left; method in brief: as §1
[21] = molecular target: Adrenergic receptor alpha-1 (Homo sapiens) (UniProt P35348+P25100+P35368); assay: Percent decrease in Alpha-1 adrenergic receptor binding using prazosin; assay type: protein assay; method in brief: as §1
[22] = molecular target: D(2) dopamine receptor (Rattus norvegicus) (UniProt P61169); assay: Percent decrease in Dopamine receptor D2 binding using spiperone; parameters: scale not given: the % may be the effect or the level left; method in brief: as §1
[23] = molecular target: T4, Glutamate receptor ionotropic AMPA (Homo sapiens); assay: Percent decrease of Quisqualate receptor binding using AMPA; assay type: protein-complex assay; parameters: scale not given: the % may be the effect or the level left; method in brief: as §1

Sulfonylurea receptors; K-ATP channels (Homo sapiens), sequence (O60706 whole entry, looked up): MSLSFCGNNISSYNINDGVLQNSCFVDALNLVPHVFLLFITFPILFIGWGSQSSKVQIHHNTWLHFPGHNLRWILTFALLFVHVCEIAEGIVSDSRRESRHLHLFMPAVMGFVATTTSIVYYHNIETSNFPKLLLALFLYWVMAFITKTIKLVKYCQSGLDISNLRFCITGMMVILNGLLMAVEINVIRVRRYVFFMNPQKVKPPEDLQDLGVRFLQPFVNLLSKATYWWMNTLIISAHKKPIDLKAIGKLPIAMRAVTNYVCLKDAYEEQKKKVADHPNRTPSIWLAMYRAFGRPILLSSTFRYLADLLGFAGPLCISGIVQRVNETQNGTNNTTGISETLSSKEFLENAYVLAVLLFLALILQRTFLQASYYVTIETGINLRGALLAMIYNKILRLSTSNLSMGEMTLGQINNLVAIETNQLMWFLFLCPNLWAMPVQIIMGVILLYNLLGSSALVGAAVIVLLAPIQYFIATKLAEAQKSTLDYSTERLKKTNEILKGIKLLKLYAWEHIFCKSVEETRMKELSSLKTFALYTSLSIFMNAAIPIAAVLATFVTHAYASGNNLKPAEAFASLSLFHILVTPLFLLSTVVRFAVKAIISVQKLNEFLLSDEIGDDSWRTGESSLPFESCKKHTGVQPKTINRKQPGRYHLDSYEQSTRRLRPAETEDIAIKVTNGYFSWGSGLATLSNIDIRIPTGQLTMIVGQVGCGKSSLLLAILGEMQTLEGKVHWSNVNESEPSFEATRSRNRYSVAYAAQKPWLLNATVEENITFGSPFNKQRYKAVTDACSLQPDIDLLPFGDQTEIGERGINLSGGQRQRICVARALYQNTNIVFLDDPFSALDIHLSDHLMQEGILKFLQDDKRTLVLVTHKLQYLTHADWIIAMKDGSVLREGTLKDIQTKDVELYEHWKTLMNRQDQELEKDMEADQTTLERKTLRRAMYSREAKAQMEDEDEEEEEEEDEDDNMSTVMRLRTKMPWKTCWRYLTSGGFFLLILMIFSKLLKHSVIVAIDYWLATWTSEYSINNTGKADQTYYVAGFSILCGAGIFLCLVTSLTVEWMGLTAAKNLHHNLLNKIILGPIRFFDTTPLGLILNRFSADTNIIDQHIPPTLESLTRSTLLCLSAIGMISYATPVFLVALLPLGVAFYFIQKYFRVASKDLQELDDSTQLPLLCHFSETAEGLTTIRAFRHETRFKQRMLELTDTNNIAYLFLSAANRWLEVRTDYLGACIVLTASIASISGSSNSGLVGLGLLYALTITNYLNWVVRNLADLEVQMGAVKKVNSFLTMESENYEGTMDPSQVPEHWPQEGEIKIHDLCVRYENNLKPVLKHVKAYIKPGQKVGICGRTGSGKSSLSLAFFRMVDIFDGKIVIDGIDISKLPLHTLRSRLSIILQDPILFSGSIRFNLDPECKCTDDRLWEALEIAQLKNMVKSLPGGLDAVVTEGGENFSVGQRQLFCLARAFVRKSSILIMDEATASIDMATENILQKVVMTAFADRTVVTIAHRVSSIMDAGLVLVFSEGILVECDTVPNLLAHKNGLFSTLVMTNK
Sulfonylurea receptors; K-ATP channels (Homo sapiens), sequence (Q09428 whole entry, looked up): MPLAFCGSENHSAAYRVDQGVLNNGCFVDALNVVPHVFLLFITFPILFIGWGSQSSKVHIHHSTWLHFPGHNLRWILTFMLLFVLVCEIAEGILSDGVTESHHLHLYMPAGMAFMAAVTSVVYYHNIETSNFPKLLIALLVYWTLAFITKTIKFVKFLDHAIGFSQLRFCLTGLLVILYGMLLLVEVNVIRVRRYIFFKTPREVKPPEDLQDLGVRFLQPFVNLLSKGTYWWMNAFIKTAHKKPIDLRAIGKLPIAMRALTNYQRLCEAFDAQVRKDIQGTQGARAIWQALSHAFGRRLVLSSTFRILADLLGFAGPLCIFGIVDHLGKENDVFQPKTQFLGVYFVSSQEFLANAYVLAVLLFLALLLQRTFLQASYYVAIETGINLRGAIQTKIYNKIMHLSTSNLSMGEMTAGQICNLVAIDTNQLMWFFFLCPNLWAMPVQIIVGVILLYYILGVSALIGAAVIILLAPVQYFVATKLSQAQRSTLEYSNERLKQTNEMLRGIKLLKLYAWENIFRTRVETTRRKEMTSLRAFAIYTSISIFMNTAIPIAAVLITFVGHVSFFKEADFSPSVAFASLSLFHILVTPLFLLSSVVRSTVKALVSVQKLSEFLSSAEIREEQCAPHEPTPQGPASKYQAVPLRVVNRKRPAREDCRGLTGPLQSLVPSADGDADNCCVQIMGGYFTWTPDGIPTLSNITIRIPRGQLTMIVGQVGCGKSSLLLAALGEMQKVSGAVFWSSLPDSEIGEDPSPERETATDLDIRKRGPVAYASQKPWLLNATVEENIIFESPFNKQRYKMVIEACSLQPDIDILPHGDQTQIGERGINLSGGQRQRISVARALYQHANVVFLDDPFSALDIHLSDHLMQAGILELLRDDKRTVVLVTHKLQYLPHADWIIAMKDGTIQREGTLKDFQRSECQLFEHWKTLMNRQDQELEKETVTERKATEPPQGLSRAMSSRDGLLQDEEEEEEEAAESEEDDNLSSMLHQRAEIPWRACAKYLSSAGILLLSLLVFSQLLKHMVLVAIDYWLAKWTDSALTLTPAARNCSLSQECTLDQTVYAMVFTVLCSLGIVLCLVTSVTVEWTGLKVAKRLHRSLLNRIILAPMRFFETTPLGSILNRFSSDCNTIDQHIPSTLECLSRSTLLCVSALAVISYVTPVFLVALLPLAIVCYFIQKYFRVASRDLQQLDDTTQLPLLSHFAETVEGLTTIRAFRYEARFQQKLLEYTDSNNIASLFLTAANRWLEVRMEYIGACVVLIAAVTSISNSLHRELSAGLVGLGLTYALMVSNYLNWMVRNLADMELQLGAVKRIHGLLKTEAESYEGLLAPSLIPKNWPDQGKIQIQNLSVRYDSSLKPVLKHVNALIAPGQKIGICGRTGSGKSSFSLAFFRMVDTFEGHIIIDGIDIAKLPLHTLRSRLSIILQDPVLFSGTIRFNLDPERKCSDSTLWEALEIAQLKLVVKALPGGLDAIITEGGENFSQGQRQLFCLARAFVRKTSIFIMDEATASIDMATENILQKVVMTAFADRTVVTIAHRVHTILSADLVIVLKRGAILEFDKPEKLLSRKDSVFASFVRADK
Sulfonylurea receptors; K-ATP channels (Homo sapiens), sequence (Q14654 whole entry, looked up): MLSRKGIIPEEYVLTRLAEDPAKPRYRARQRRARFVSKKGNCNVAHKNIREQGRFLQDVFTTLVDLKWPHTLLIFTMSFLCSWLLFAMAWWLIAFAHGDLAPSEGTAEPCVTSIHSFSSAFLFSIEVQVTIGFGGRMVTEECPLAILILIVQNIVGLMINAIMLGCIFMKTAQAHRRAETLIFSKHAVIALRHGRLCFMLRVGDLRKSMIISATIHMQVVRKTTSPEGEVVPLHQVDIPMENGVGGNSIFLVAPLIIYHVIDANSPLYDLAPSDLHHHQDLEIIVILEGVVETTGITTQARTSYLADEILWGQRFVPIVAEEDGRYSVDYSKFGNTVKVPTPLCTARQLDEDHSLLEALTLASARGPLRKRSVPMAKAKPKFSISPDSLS
Sulfonylurea receptors; K-ATP channels (Homo sapiens), sequence (Q15842 whole entry, looked up): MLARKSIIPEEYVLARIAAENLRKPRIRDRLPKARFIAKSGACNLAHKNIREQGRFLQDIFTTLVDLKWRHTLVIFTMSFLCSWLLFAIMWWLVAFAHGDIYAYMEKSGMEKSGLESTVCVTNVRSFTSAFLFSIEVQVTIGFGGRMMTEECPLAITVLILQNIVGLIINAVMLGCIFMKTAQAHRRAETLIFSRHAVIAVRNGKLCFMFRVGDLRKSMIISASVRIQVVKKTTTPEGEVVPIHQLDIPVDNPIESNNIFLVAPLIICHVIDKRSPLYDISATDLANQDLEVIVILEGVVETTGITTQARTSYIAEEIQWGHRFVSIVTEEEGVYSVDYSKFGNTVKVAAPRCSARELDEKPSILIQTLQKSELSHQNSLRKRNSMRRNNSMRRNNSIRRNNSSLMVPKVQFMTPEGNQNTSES
Sodium-dependent serotonin transporter (Homo sapiens), sequence (P31645 whole entry, looked up): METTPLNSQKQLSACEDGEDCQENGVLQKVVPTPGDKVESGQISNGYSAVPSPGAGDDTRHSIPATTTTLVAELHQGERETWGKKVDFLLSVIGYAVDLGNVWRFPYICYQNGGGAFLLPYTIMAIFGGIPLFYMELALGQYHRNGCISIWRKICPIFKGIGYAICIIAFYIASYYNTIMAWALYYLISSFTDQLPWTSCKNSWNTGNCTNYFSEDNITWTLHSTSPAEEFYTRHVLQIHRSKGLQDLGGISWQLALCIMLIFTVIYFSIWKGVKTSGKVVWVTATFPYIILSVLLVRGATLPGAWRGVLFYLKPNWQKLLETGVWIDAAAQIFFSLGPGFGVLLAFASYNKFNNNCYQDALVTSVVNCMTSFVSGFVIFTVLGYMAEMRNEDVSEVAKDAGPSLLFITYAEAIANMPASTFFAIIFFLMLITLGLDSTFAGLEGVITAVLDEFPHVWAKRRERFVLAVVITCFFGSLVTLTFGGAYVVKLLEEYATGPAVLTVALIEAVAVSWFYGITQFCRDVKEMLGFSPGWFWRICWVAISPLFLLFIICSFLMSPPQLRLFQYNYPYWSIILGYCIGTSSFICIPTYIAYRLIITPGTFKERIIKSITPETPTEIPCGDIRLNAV
D(1A) dopamine receptor (Rattus norvegicus), sequence (P18901 whole entry, looked up): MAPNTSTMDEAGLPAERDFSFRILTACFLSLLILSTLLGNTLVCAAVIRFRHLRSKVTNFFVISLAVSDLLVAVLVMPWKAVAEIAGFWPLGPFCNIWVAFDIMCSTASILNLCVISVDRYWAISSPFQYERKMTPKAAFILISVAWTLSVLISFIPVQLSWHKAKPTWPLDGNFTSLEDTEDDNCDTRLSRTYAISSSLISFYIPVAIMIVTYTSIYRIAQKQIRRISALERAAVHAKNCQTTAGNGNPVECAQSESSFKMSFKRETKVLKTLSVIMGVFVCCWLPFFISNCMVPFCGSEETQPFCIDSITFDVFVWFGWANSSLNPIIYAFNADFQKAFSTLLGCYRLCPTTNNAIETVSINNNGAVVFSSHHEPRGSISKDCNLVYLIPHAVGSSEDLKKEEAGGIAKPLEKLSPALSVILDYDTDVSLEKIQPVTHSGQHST
D(1A) dopamine receptor, sequence (P18901 whole entry): as the sequence (P18901 whole entry, looked up) above

## COc1cc2c(cc1OC)Cc1[nH]c3ccccc3c1CCN(C)CC2
[1]
  Activity: -2%
[2]
  Activity: -22%
[3]
  Activity: -67%
[4]
  Ki: 960 nM
[5]
  Activity: 3%
[6]
  Activity: 9%
[7]
  Activity: -23%
[8]
  Activity: -19%
D(1A) dopamine receptor
  pKi: 7.04
D(2) dopamine receptor
  pKi: 6.14
[9]
  Activity: 1%
[10]
  Activity: 1%
[11]
  Activity: -22%
[12]
  Activity: -10%
[13]
  Activity: -44%
[14]
  Activity: -1%
[15]
  Activity: -8%
[16]
  Activity: -9%
[17]
  Activity: -82%
[18]
  Activity: -77%

## C[N+]12CCc3c([nH]c4ccccc34)C1c1[nH]c3ccccc3c1CC2 (configuration not stated)
[1]
  Activity: -33%
[2]
  Activity: -3%
[19]
  Activity: -32%
[20]
  Activity: 11%
[21]
  Decrease: -64%
[6]
  Activity: -3%
[7]
  Activity: -4%
[8]
  Activity: -4%
[22]
  Activity: -22%
[9]
  Activity: 0%
[10]
  Activity: 6%
[11]
  Activity: -15%
[12]
  Activity: 3%
[13]
  Activity: -20%
[14]
  Activity: -17%
[23]
  Activity: 11%
[16]
  Activity: 7%

## CN1CCc2c([nH]c3ccccc23)Cc2[nH]c3ccccc3c2CC1
[1]
  Activity: -13%
[2]
  Activity: -25%
[3]
  Activity: -80%
[4]
  Ki: 180 nM
[5]
  Activity: -6%
[6]
  Activity: 9%
[7]
  Activity: -4%
[8]
  Activity: -21%
D(1A) dopamine receptor
  pKi: 8.02
D(2) dopamine receptor
  pKi: 7.10
[9]
  Activity: 0%
[10]
  Activity: 0%
[11]
  Activity: -14%
[12]
  Activity: -7%
[13]
  Activity: -56%
[14]
  Activity: -5%
[15]
  Activity: 0%
[16]
  Activity: -11%
[17]
  Activity: -95%
[18]
  Activity: -95%
